# Source: ChEMBL document CHEMBL1149790, “Synthesis of some novel thiourea derivatives obtained from 5-[(4-aminophenoxy)methyl]-4-alkyl/aryl-2,4-dihydro-3H-1,2,4-triazole-3-thiones and evaluation as antiviral/anti-HIV and anti-tuberculosis agents” (Eur J Med Chem, 2008)
# Activity calls are given as the source filed them. No cut-off for these calls is given here.
# Key:
# Punta Toro virus = experiment: Antiviral activity against Punta Toro virus in african green monkey Vero cells assessed as reduction of virus-induced cytopathogenicity; type: functional
# In short: (§1)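 Confluent cell monolayers (E6SM, HEL, HeLa or Vero, per line) inoculated with 100 CCID50 virus; 1 h adsorption, residual virus removed, then incubated with compound at 400, 200, 100 … µg/ml. Cytopathicity scored once complete in untreated virus controls; MIC = concentration inhibiting virus-induced cytopathicity.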
# [1] = test system: Vesicular stomatitis virus; experiment: Antiviral activity against vesicular stomatitis virus in human HeLa cells assessed as inhibition of virus-induced cytopathogenicity; type: functional; in short: as §1
# [2] = Cytotoxicity against human HEL cells assessed as reduction of cell growth; type: cell-based
# In short: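 HEL cells; CC50 = compound concentration reducing cell growth by 50%.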
# [3] = test system: Human immunodeficiency virus 1; experiment: Antiviral activity against HIV1 3B in human MT4 cells assessed as protection against virus-induced cytopathogenicity by MTT assay; type: functional, organism-based; design: Activity: concentration or dose not given beside the values; details: for IC50: Human immunodeficiency virus 1, 3B, MT4
# In short: (§2)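 MT-4 cells at 6 × 10⁵ cells/ml infected with HIV-1 IIIB or HIV-2 ROD at 100–300 CCID50; compounds in serial five-fold dilutions, triplicate mock- and virus-infected wells. MTT viability read at 540 and 690 nm after 5 days, median OD of three wells; EC50 = 50% protection from viral cytopathic effect.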
# Human alphaherpesvirus 2 [4] = experiment: Antiviral activity against HSV2 G in human E6SM cells assessed as reduction of virus-induced cytopathogenicity; type: functional; details: Human alphaherpesvirus 2, G; in short: as §1
# Human alphaherpesvirus 1 [5] = experiment: Antiviral activity against HSV1 KOS in human HEL cells assessed as reduction of virus-induced cytopathogenicity; type: functional; details: Human alphaherpesvirus 1, KOS; in short: as §1
# Human alphaherpesvirus 1 [6] = experiment: Antiviral activity against HSV1 KOS in human E6SM cells assessed as reduction of virus-induced cytopathogenicity; type: functional; details: Human alphaherpesvirus 1, KOS; in short: as §1
# Coxsackievirus B4 [7] = experiment: Antiviral activity against Coxsackie virus B4 in african green monkey Vero cells assessed as reduction of virus-induced cytopathogenicity; type: functional; details: Enterovirus B; in short: as §1
# [8] = test system: Mammalian orthoreovirus 1; experiment: Antiviral activity against Reo virus 1 in african green monkey Vero cells assessed as reduction of virus-induced cytopathogenicity; type: functional; in short: as §1
# Sindbis virus = experiment: Antiviral activity against Sindbis virus in african green monkey Vero cells assessed as reduction of virus-induced cytopathogenicity; type: functional; in short: as §1
# Human alphaherpesvirus 1 [9] = experiment: Antiviral activity against thymidine kinase deficient and acyclovir resistant HSV1 KOS in human E6SM cells assessed as reduction of virus-induced cytopathogenicity; type: functional; details: Human alphaherpesvirus 1, KOS; in short: as §1
# [10] = Cytotoxicity against human HeLa cells; type: cell-based
# In short: (§3)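 Uninfected cell cultures exposed to test compounds alongside antiviral assays; minimum cytotoxic concentration (MCC) = concentration causing a microscopically detectable alteration of cell morphology.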
# Vero = experiment: Cytotoxicity against african green monkey Vero cells; type: cell-based; details: chlorocebus sabaeus; in short: as §3
# [11] = test system: Human immunodeficiency virus 2; experiment: Antiviral activity against HIV2 ROD in human MT4 cells assessed as protection against virus-induced cytopathogenicity by MTT assay; type: functional, organism-based; design: Activity: concentration or dose not given beside the values; details: for IC50: Human immunodeficiency virus 2, ROD, MT4; in short: as §2
# Human alphaherpesvirus 3 [12] = experiment: Antiviral activity against TK- VZV 07/1 infected HEL cells assessed as reduction in virus plaque formation; type: functional, organism-based; details: Human alphaherpesvirus 3, 07/1, HEL
# Human alphaherpesvirus 1 [13] = experiment: Antiviral activity against thymidine kinase deficient and acyclovir resistant HSV1 KOS in human HEL cells assessed as reduction of virus-induced cytopathogenicity; type: functional; details: Human alphaherpesvirus 1, KOS; in short: as §1
# Human betaherpesvirus 5 [14] = experiment: Antiviral activity against human cytomegalovirus Davis infected HEL cells assessed as reduction in virus plaque formation; type: functional, organism-based; details: Human betaherpesvirus 5, Davis
# [15] = test system: Respiratory syncytial virus; experiment: Antiviral activity against respiratory syncytial virus in human HeLa cells assessed as inhibition of virus-induced cytopathogenicity; type: functional; in short: as §1
# [16] = Cytotoxicity against human MT4 cells by MTT assay; type: cell-based
# In short: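 Mock-infected MT-4 cells (6 × 10⁵ cells/ml) with serial five-fold compound dilutions in triplicate; MTT reduction read at 540 and 690 nm after 5 days, median OD of three wells; CC50 = concentration reducing OD540 of mock-infected control by 50%.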
# Coxsackievirus B4 [17] = experiment: Antiviral activity against Coxsackie virus B4 in human HeLa cells assessed as inhibition of virus-induced cytopathogenicity; type: functional; details: Enterovirus B; in short: as §1
# [18] = Cytotoxicity against human E6SM cells; type: cell-based; details: E6SM cells; in short: as §3
# [19] = test system: Vesicular stomatitis virus; experiment: Antiviral activity against in Vesicular stomatitis virus in human E6SM cells assessed as reduction of virus-induced cytopathogenicity; type: functional; in short: as §1
# Human alphaherpesvirus 2 [20] = experiment: Antiviral activity against HSV2 G in human HEL cells assessed as reduction of virus-induced cytopathogenicity; type: functional; details: Human alphaherpesvirus 2, G; in short: as §1
# Human respirovirus 3 = experiment: Antiviral activity against Parainfluenza 3 virus in african green monkey Vero cells assessed as reduction of virus-induced cytopathogenicity; type: functional; in short: as §1
# [21] = test system: Vesicular stomatitis virus; experiment: Antiviral activity against in Vesicular stomatitis virus in human HEL cells assessed as reduction of virus-induced cytopathogenicity; type: functional; in short: as §1
# [22] = test system: Mycobacterium tuberculosis; experiment: Antitubercular activity against Mycobacterium tuberculosis H37Rv at 6.25 ug/ml by MABA assay; type: functional
# Human alphaherpesvirus 3 [23] = experiment: Antiviral activity against TK+ VZV OKA infected HEL cells assessed as reduction in virus plaque formation; type: functional, organism-based; details: Human alphaherpesvirus 3, OKA
# Human betaherpesvirus 5 [24] = experiment: Antiviral activity against human cytomegalovirus AD169 infected HEL cells assessed as reduction in virus plaque formation; type: functional, organism-based; details: Human betaherpesvirus 5, AD169, HEL
# [25] = Cytotoxicity against human HEL cells assessed as alteration of cell morphology; type: cell-based; in short: as §3
SMILES,MIC (Punta Toro virus) [µg/mL],MIC [1] [µg/mL],CC50 [2] [µg/mL],Activity [3] [%],IC50 [3] [µg/mL],MIC (Human alphaherpesvirus 2 [4]) [µg/mL],MIC (Human alphaherpesvirus 1 [5]) [µg/mL],MIC (Human alphaherpesvirus 1 [6]) [µg/mL],MIC (Coxsackievirus B4 [7]) [µg/mL],MIC [8] [µg/mL],MIC (Sindbis virus) [µg/mL],MIC (Human alphaherpesvirus 1 [9]) [µg/mL],MCC [10] [µg/mL],Activity (Vero) [µg/mL],Activity [11] [%],IC50 [11] [µg/mL],EC50 (Human alphaherpesvirus 3 [12]) [µg/mL],MIC (Human alphaherpesvirus 1 [13]) [µg/mL],EC50 (Human betaherpesvirus 5 [14]) [µg/mL],MIC [15] [µg/mL],other results
Cn1c(COc2ccc(NC(=S)Nc3ccccc3)cc2)n[nH]c1=S,> 80,> 400,> 50,3.5,> 98.9,> 80,> 80,> 80,> 80,> 80,> 80,> 80,> 400,400,6.5,> 87.8,38,> 80,49,> 400,CC50 [16]: ≥ 87.8 µg/mL; MIC (Coxsackievirus B4 [17]): > 400 µg/mL; MCC [18]: 400 µg/mL; MIC [19]: > 80 µg/mL; MIC (Human alphaherpesvirus 2 [20]): > 80 µg/mL; MIC (Human respirovirus 3): > 80 µg/mL; MIC [21]: > 80 µg/mL; inhibition at 6.25 µg/mL [22]: 70%; EC50 (Human alphaherpesvirus 3 [23]): 33 µg/mL; EC50 (Human betaherpesvirus 5 [24]): 66 µg/mL; MCC [25]: 400 µg/mL
CCn1c(COc2ccc(N)cc2)n[nH]c1=S,> 16,> 400,> 50,6,> 125,240,> 400,> 400,> 16,> 16,> 16,240,≥ 400,80,8,> 125,> 100,240,> 100,> 400,CC50 [16]: > 125 µg/mL; MIC (Coxsackievirus B4 [17]): > 400 µg/mL; MCC [18]: > 400 µg/mL; MIC [19]: > 400 µg/mL; MIC (Human alphaherpesvirus 2 [20]): 240 µg/mL; MIC (Human respirovirus 3): > 16 µg/mL; MIC [21]: > 400 µg/mL; Activity [22]: inactive; EC50 (Human alphaherpesvirus 3 [23]): > 100 µg/mL; EC50 (Human betaherpesvirus 5 [24]): > 100 µg/mL; MCC [25]: > 400 µg/mL
C=CCNC(=S)Nc1ccc(OCc2n[nH]c(=S)n2C)cc1,> 80,> 80,> 50,1.5,> 107,240,> 400,> 400,48,> 80,> 80,240,400,400,3,> 114,> 100,240,> 100,> 80,CC50 [16]: ≥ 107 µg/mL; MIC (Coxsackievirus B4 [17]): > 80 µg/mL; MCC [18]: > 400 µg/mL; MIC [19]: > 400 µg/mL; MIC (Human alphaherpesvirus 2 [20]): 240 µg/mL; MIC (Human respirovirus 3): > 80 µg/mL; MIC [21]: > 400 µg/mL; EC50 (Human alphaherpesvirus 3 [23]): > 100 µg/mL; EC50 (Human betaherpesvirus 5 [24]): > 100 µg/mL; MCC [25]: > 400 µg/mL
